One series concerns Plasmodium falciparum. Description: Antiplasmodial activity against chloroquine-resistant Plasmodium falciparum W2 infected in human erythrocytes assessed as inhibition of parasite growth after 24 hrs by [3H]hypoxanthine incorporation assay. It counts as functional, organism-based. Put shortly: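 Ring-stage parasites, sorbitol-synchronised, in human O-negative erythrocytes in RPMI with 10% human plasma; plated at 1% parasitemia, 1% haematocrit. Compounds diluted from DMSO stocks in hypoxanthine-free medium, final DMSO 0.002%. After 24 h, [3H]-hypoxanthine (0.5 μCi/well) added for another 18 h at 37 °C. Incorporation compared with drug-free controls, IC50 by linear interpolation. Three experiments, each in triplicate.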

Another series has as its system HT-29. Put plainly: Growth inhibition against human HT-29 cells after 72 hrs by inverted microscopy. It counts as functional. The settings on record: HT-29, 72 h. Put shortly:
(§1)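 Cells seeded at 2×10^4 cells/well in MEM10FCS containing compound at the test concentrations and exposed continuously for 72 h at 37 °C, 10% CO₂, 98% humidity. Untreated control wells were counted daily to confirm exponential growth. Cells were stained with crystal violet and inspected by inverted microscope, and inhibition was judged against controls. GI50 (50% growth inhibition) is the mean of duplicate wells.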

Series [1] can be described thus: Growth inhibition against human LoVo/DX cells after 72 hrs by inverted microscopy. It counts as functional. The procedure, abridged:
as §1

Series [2] can be described thus: Cytotoxicity against human HepG2 cells after 24 hrs by MTT assay. It counts as cell-based. Put shortly: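 Hep G2A16 hepatoma cells kept in RPMI1640 with 5% FBS and gentamicin, trypsinised and plated at 4×10^4 cells/well, then left 18 h at 37 °C before dosing. Compounds were given in triplicate at four serial-dilution concentrations starting at 1000 µg/mL, with final DMSO 0.01%, for 24 h at 37 °C. MTT (6 mg/mL in PBS) was added for 1 h 30 min, solubilised in DMSO and read at 570 nm. Cytotoxic concentration was taken from the dose–response curve.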
A general note: Tetrazolium dyes change colour on reduction, which living cells bring about.

Series [3] in a line: Selectivity index, ratio of CC50 for human HepG2 cells to IC50 for chloroquine-resistant Plasmodium falciparum W2 infected in human erythrocytes. It counts as functional. Put shortly: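 HepG2 hepatoma cells in RPMI1640 with 5% FBS, 4×10^4 cells/well, allowed 18 h at 37 °C. Four serial dilutions from 1000 µg/mL, final DMSO 0.01%, in triplicate, for 24 h at 37 °C. Cytotoxic concentration taken from the dose–response curve, then divided by the antiplasmodial IC50.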

In a further series the test system is LoVo. Put plainly: Growth inhibition against human LoVo cells after 72 hrs by inverted microscopy. It counts as functional. The procedure, abridged:
as §1

Another series has as its system HeLa. Description: Growth inhibition against human HeLa cells after 72 hrs by inverted microscopy. It counts as functional. Put shortly:
as §1

Series [4] can be described thus: Growth inhibition against human IGROV cells after 72 hrs by inverted microscopy. It counts as functional. Put shortly:
as §1

The nature of series [5]: Growth inhibition against human IGROV-ET cells after 72 hrs by inverted microscopy. It counts as functional. Put shortly: as §1
The subject of another series is K562. Description: Growth inhibition against human K562 cells after 72 hrs by inverted microscopy. It counts as functional. The settings on record: K562, 72 h. Put shortly:
as §1

The subject of a further series is PANC-1. Put plainly: Growth inhibition against human PANC1 cells after 72 hrs by inverted microscopy. It counts as functional. Conditions: PANC-1, 72 h. The procedure, abridged: as §1

Where a name gives a salt, the structure may show the parent alone.

By IC50 is commonly meant the midpoint of a concentration-inhibition curve. In general, GI50 refers to the concentration that inhibits growth by half. Higher therefore signals less potent growth inhibition. The term CC50 denotes the concentration at which the toxic effect on the cells reaches its halfway point. High values mean better tolerance by the cells, low ones harm at low concentration.

On to `C=C1C[C@@]23CC[C@@H]4[C@](C)(C(=O)O)CCC[C@@]4(C)C2=CC[C@@H]1C3` [GRANDIFLORENIC ACID], for which, in the series on Plasmodium falciparum, the IC50 was 23.3 µM.

As for `COC(=O)[C@]1(C)CCC[C@]2(C)[C@@H]1CC[C@@]13C[C@H](C[C@H]4O[C@]412)[C@@]1(CO1)C3`, the GI50 (with HT-29; in series [1]; in the series with LoVo; in the series with HeLa; in series [4]; in [5]) was more than 8.66 µM throughout. In addition, the GI50 in the series on K562 and with PANC-1 was more than 8.66 µM throughout. The compound further gave a CC50 at 24 h in series [2] of 1240 µM. Also, in series [3], the “Ratio CC50/IC50” value is 119.1. Also, the IC50 in the series with Plasmodium falciparum came out at 10.4 µM.

With `COC(=O)[C@]1(C)CCC[C@@]2(C)[C@@H]3CC[C@H]4C[C@@]3(CC[C@@H]21)C[C@@H]4C1NCCCN1`, the IC50 with Plasmodium falciparum stood at 5.4 µM.

With `COC(=O)[C@]1(C)CCC[C@@]2(C)[C@@H]3CC[C@@H]4C[C@@]3(CC[C@@H]21)C[C@@H]4CO`, the GI50 with HT-29 was more than 9.02 µM; in series [1], more than 9.02 µM; in the series on LoVo, more than 9.02 µM; with HeLa, more than 9.02 µM; in series [4] it was more than 9.02 µM; in series [5], 7.23 µM. Besides, the GI50 with K562 and in the series with PANC-1 was more than 9.02 µM in each case.

`C[C@@]1(C(=O)O)CCC[C@@]2(C)C3=CC[C@@H]4C[C@@]3(CC[C@H]12)CC4=O`: the IC50 with Plasmodium falciparum is more than 157 µM.

For the compound `C[C@@]1(C(=O)O)CCC[C@@]2(C)C3=CC[C@H]4C[C@@]3(CC[C@H]12)C[C@]41CO1`, the GI50 (in the series with HT-29; in series [1]; in the series with LoVo; in the series on HeLa; in [4]; in series [5]) was more than 9.48 µM in each case. The GI50 in the series on K562 and in the series on PANC-1 was more than 9.48 µM each time.

`COC(=O)[C@]1(C)CCC[C@@]2(C)[C@@H]3CC[C@H]4C[C@@]3(CC[C@@H]21)C[C@]41CO1`: the concentration for 50% growth inhibition (GI50) (in the series with HT-29; in series [1]; in the series with LoVo; in the series on HeLa; in [4]; in series [5]) was more than 9.02 µM each time. In addition, the GI50 in the series on K562 and in the series on PANC-1 was more than 9.02 µM in each case. The compound also yielded a CC50 at 24 h in series [2] of 111 µM. For the same compound, the “Ratio CC50/IC50” value in series [3] was 11.5. The concentration for half-maximal inhibition (IC50) in the series with Plasmodium falciparum was 9.6 µM.

On to `C=C1[C@H]2CC[C@H]3[C@]4(C)CCC[C@@](C)(C(=O)OC)[C@H]4CC[C@]3(C2)[C@H]1O`, for which the GI50 with HT-29 was 7.4 µM; in series [1], more than 9.02 µM; with LoVo, 8.21 µM; in the series on HeLa, 7.04 µM; in series [4], 7.52 µM; in series [5], more than 9.02 µM. The GI50 in the series on K562 and in the series with PANC-1 was more than 9.02 µM each time. Also, the IC50 in the series with Plasmodium falciparum was 8.4 µM.

For `COC(=O)[C@]1(C)CCC[C@@]2(C)C3=CC[C@H]4C[C@@]3(CC[C@H]12)CC4CO` (mixture of isomers), the 50% growth inhibitory concentration (GI50) (in the series with HT-29; in series [1]; with LoVo; with HeLa; in [4]; in [5]) was more than 9.02 µM throughout. Moreover, the GI50 with K562 and with PANC-1 was more than 9.02 µM in each case. In addition, the IC50 in the series on Plasmodium falciparum is 33.1 µM.

Regarding `COC(=O)[C@]1(C)CCC[C@@]2(C)[C@@H]3CC[C@H]4C[C@]3(C=C4C)CC[C@@H]21`, the GI50 (in the series on HT-29; in [1]; with LoVo; in the series with HeLa; in series [4]; in series [5]) was more than 9.48 µM throughout. Besides, the GI50 in the series with K562 and in the series on PANC-1 was more than 9.48 µM throughout. This compound also showed a CC50 at 24 h in [2] of 44.9 µM. Also, the “Ratio CC50/IC50” value in [3] was 5.1. For the same compound, the IC50 with Plasmodium falciparum turned out to be 8.8 µM.

With `COc1cccc2c1C(=O)c1c(O)c3c(c(O)c1C2=O)C[C@@](O)(C(=O)CO)C[C@@H]3O[C@H]1C[C@H](N)[C@H](O)[C@H](C)O1` [DOXORUBICIN HYDROCHLORIDE], the GI50 is 0.15 µM with HT-29; 2.21 µM in series [1]; 0.24 µM in the series on LoVo; 0.17 µM in the series on HeLa; 0.11 µM in [4]; 6.17 µM in [5]. The values for the GI50 with K562 and in the series on PANC-1 were 0.17 µM and 0.24 µM, respectively.

Compound `CCN(CC)CCCC(C)Nc1ccnc2cc(Cl)ccc12` (stereo not given) [CHLOROQUINE] displayed a CC50 at 24 h in series [2] of 504 µM.

Turning to `COC(=O)[C@]1(C)CCC[C@@]2(C)[C@@H]3CC[C@H]4C[C@@]3(CC[C@@H]21)[C@@H](O)[C@@H]4C`, the GI50 was more than 9.02 µM in the series with HT-29; more than 9.02 µM in series [1]; more than 9.02 µM with LoVo; more than 9.02 µM with HeLa; 8.34 µM in series [4]; more than 9.02 µM in series [5]. The GI50 in the series on K562 and with PANC-1 was more than 9.02 µM throughout. In addition, in the series with Plasmodium falciparum, the IC50 came out at 34.7 µM.

Consider `COC(=O)[C@]1(C)CCC[C@@]2(C)[C@@H]3[C@H](O)C[C@H]4C[C@@]3(CC[C@@H]21)C[C@@H]4CO`, for which the GI50 (in the series on HT-29; in series [1]; with LoVo; in the series on HeLa; in series [4]; in series [5]) was more than 8.56 µM each time. In addition, the concentration for 50% growth inhibition (GI50) in the series on K562 and with PANC-1 was more than 8.56 µM throughout. Moreover, in the series with Plasmodium falciparum, the IC50 was more than 143 µM.

Turning to `COC(=O)[C@]1(C)CCC[C@@]2(C)[C@@H]3CC[C@H]4C[C@@]3(CC[C@@H]21)C[C@H]4C=O`, the GI50 (in the series on HT-29; in series [1]; in the series with LoVo; in the series on HeLa; in [4]; in series [5]) was more than 9.02 µM in each case. Also, the GI50 with K562 and with PANC-1 was more than 9.02 µM each time.

Turning to `COC(=O)[C@]1(C)CCC[C@@]2(C)[C@@H]3CC[C@H]4C[C@@]3(CC[C@@H]21)C[C@@H]4C=O`, the GI50 with HT-29 was more than 9.02 µM; in series [1], more than 9.02 µM; in the series on LoVo, 8.69 µM; in the series with HeLa it was more than 9.02 µM; in series [4] it was more than 9.02 µM; in series [5], more than 9.02 µM. In addition, the values for the GI50 with K562 and in the series on PANC-1 were 8.18 µM and more than 9.02 µM, respectively.

Consider `C=C1C[C@@]23CC[C@H]4[C@@](C)(CCC[C@@]4(C)C(=O)O)[C@@H]2CC[C@@H]1C3` [KAURENOIC ACID], for which the GI50 (in the series with HT-29; in [1]; in the series on LoVo; with HeLa; in series [4]; in [5]) was more than 9.92 µM in each case. Besides, the GI50 in the series with K562 and in the series on PANC-1 was more than 9.92 µM each time. This compound also gave a CC50 at 24 h in series [2] of 192 µM. In series [3], the “Ratio CC50/IC50” value stood at 9.1. Also, in the series on Plasmodium falciparum, the IC50 came out at 21.1 µM.

In the case of `COC(=O)[C@]1(C)CCC[C@@]2(C)[C@@H]3CC[C@H]4C[C@@]3(CC[C@@H]21)C[C@@H]4C(=O)O`, in the series on Plasmodium falciparum, the IC50 is more than 144 µM.

As for `COC(=O)[C@]1(C)CCC[C@@]2(C)[C@@H]3[C@@H](O)C[C@H]4C[C@@]3(CC[C@@H]21)C[C@@H]4CO`, the GI50 (in the series on HT-29; in series [1]; in the series on LoVo; in the series with HeLa; in series [4]; in series [5]) was more than 8.56 µM each time. Moreover, the GI50 in the series with K562 and in the series with PANC-1 was more than 8.56 µM in each case. In addition, the IC50 in the series with Plasmodium falciparum is more than 143 µM.

For the compound `C=C1C[C@@]23CC[C@H]4[C@@](C)(CCC[C@@]4(C)C(=O)OC)[C@@H]2CC[C@H]1C3`, the GI50 in the series with HT-29 was more than 9.48 µM; in [1], more than 9.48 µM; in the series with LoVo it was more than 9.48 µM; with HeLa, more than 9.48 µM; in [4], 8.44 µM; in [5], more than 9.48 µM. Also, the GI50 in the series on K562 and in the series with PANC-1 was more than 9.48 µM throughout. In addition, the CC50 at 24 h in series [2] is 32.2 µM. Besides, the “Ratio CC50/IC50” value in series [3] was found to be 3.9. The IC50 in the series on Plasmodium falciparum was determined as 8.2 µM.

Values taken from ChEMBL document CHEMBL2331420, “Synthesis, cytotoxicity and antiplasmodial activity of novel ent-kaurane derivatives” (Eur J Med Chem, 2013).
